# Published values pooled from the literature.
# Compare with care: the assays were run in different laboratories.
# Target: Death-associated protein kinase 3 (DAPK3, Homo sapiens, UniProt O43293)
SMILES,effect on,method,tested at,remaining binding [%]
O=C1NC(c2ccccn2)Sc2ccccc21 (stereo not shown),cell-free assay,competition with immobilised ligand,1 µM,0
C[C@@H](c1ccc(-n2cnc3c(N)ncnc32)cc1)N1CCc2nn(C)c(Cc3ccccc3)c2C1=O,binding,competition with immobilised ligand,0.1 µM,87
CS(=O)(=O)N1CCCC(NC(=O)[C@H](CCC2CCCCC2)NC(=O)c2ccc(CNC(=O)c3cnc4ccccn34)cc2)C1 (stereo partly shown),cell-free assay,competition with immobilised ligand,0.1 µM,90
COc1cnc(Nc2cccc(S(N)(=O)=O)c2)nc1N1CCN(c2ccccc2)C(=O)C1,binding,competition with immobilised ligand,1 µM,92
O=C(c1ccc(Nc2ncc(Cl)c(-c3cc4ccccc4s3)n2)cc1)N1CCC(N2CCCC2)CC1,binding,competition with immobilised ligand,1 µM,11
C[C@@H]1CCN(c2nccc(-c3cnn4ncccc34)n2)C1,binding,,1 µM,69
CN(C)c1ncnc(-c2ccc3nc(Nc4cc(CN5CCN(C(=O)CC(F)(F)F)CC5)ccn4)[nH]c3c2)c1Cl,cell-free assay,competition with immobilised ligand,1 µM,99
Nc1ncc2c(n1)-c1c([nH]c3ccc(C#CC4CC4)cc13)CCCC2,binding,competition with immobilised ligand,1 µM,100
CC(=O)Nc1c(C(C)=O)c(=O)n(C)c2nc(-c3ccc(Cl)cc3Cl)c(-c3ccc(Cl)cc3)cc12,cell-free assay,competition with immobilised ligand,1 µM,100
FC(F)(F)Oc1cccc(-c2cnc3ccc(-c4ccncc4)nn23)c1,cell-free assay,competition with immobilised ligand,5 µM,67
C=CC(=O)N1CCC(C(=O)NCC(=O)N2CCN(c3nc(-c4cnc(N)nc4C(F)F)nc(N4CCOCC4)n3)CC2)CC1,binding,competition with immobilised ligand,1 µM,89
CC1CCCN1c1nccc(-c2cnn3ncccc23)n1 (stereo not shown),binding,,1 µM,89
CNC(=O)Nc1ccc2c(c1)[C@@]1(CC2)OC(=O)N(CC(=O)N(Cc2ccc(F)cc2)[C@@H](C)C(F)(F)F)C1=O,cell-free assay,competition with immobilised ligand,1 µM,100
O=C(NCCCN1CCOCC1)c1ccc(Nc2ncc(Cl)c(-c3ccc(Cl)s3)n2)cc1,binding,competition with immobilised ligand,1 µM,17
CN(CCCC(F)(F)F)c1nccc(-c2cnn3ncccc23)n1,binding,,1 µM,90
COc1ccc2cc(OCC3(C(=O)O)CN(C(=O)c4ccc(F)cc4)C3)ccc2c1,cell-free assay,competition with immobilised ligand,1 µM,100
Cc1cnn2ncc(-c3ccnc(N(C)C)n3)c2c1,binding,,1 µM,84
O=C(Nc1c[nH]nc1C(=O)NC1CCNCC1)c1cc(F)cc(F)c1,binding,competition with immobilised ligand,1 µM,100
CN(C)c1nccc(-c2cnc3ncccn23)n1,binding,,1 µM,91
O=C(NCCCN1CCOCC1)c1ccc(Nc2nccc(-c3cc4ccccc4s3)n2)cc1,binding,competition with immobilised ligand,1 µM,9.7
CNC(=O)Nc1ccc2c(c1)CC[C@@]21OC(=O)N(CC(=O)N(Cc2ccc(F)cc2)[C@@H](C)C(F)(F)F)C1=O,cell-free assay,competition with immobilised ligand,1 µM,86
N[C@@H]1CCN(c2nccc(-c3cnn4ncccc34)n2)C1,binding,,1 µM,99
